Assay outcomes as filed in PubChem BioAssay.
KCNQ1 block: inhibitors of human KCNQ1 channel, primary screen, cell-based, thallium flux, high-throughput; Potassium voltage-gated channel subfamily KQT member 1 (Homo sapiens), P51787; CHO-K1 KCNQ1, FluxOR thallium flux fluorescence; stronger effect = higher value; B-score at 10 µM; hit rate 1.3% among 310,000; AID 2642, 2010;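 active means compounds whose thallium flux B-score, printed positive for inhibition, exceeds three library SD while starting fluorescence stays within three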;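 further: channel opened by potassium depolarization with thallium stimulus after 20 min compound exposure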
KCNK9 inh: KCNK9 potassium channel inhibitors, primary screen, HEK293 cells, thallium flux; Potassium channel subfamily K member 9 (Homo sapiens), Q9NPC2; B-score at 10 µM; FluxOR thallium flux fluorescence; stronger effect = lower value; hit rate 1.2% among 310,000;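 active means ratio B-score over 3 SD below the library mean, with starting fluorescence within 5 SD of its mean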;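 further: negative B-score means less thallium flux so channel inhibition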
KCNQ1 act: potentiators or activators of KCNQ1 channel, primary screen, cell-based, thallium flux, high-throughput. CHO-K1 KCNQ1, thallium flux FluxOR fluorescence; stronger effect = higher value. hit rate 0.35% among 310,000. Potassium voltage-gated channel subfamily KQT member 1 (Homo sapiens), P51787. B-score at 10 µM;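 active means fluorescence ratio B-score, a plate-corrected score, at least three library SD, with initial intensity B-score within 5 SD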
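Test system: CHO-K1 cells stably expressing KCNQ1 / Medium: assay buffer / Also added: depolarizing K+/Tl+ stimulus, K2SO4 and Tl2SO4 each 12.5 mM in 5x stock / Incubation: 90 min dye loading and 20 min compound exposure, both at room temperature / Signal: thallium influx via FluxOR fluorescence, kinetic imaging / Evaluation: B score of baseline-normalized fluorescence ratio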
KCNK3 inh: human KCNK3 channel inhibitors, primary screen, CHO cells, FluxOR thallium flux, B-score; Potassium channel subfamily K member 3 (Homo sapiens), O14649; FluxOR fluorescence; stronger effect = lower value; B-score at 10 µM; hit rate 0.84% among 340,000; AID 602410, 2012;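 active means B-score under library mean minus 4 SD, starting fluorescence ratio at most library mean plus 5 SD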;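 further: more negative B-score means stronger inhibition of thallium flux through KCNK3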
Target sequence (O14649 whole entry, looked up): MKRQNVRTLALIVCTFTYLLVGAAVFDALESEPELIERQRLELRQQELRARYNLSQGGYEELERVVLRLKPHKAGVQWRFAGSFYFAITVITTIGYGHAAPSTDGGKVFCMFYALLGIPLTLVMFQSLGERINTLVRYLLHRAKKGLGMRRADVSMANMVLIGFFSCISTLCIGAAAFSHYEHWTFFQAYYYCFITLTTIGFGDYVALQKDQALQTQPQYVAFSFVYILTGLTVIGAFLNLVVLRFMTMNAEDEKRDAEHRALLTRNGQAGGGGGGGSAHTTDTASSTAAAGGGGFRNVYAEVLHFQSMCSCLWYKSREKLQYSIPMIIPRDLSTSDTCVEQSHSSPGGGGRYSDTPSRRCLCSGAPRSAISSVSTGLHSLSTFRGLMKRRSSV
hERG rescue: hERG rescue from dofetilide block, primary screen, cell-based, CHO-hERG, FluxOR thallium flux, dofetilide IC70; AID 1511, 2009; hit rate 0.51% among 310,000; activation (rescue from dofetilide block), less the hit threshold, % at 10 µM; dofetilide IC70 present;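 active means activation above the mean of controls blocked by dofetilide plus 5 SD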;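 further: thallium influx through hERG after potassium depolarization seen as dye fluorescence rise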
A number is an active result; n = inactive; x = no result given. Most compounds without a hit are left out; they make up all but 3.1% or so of the library.

SMILES	KCNQ1 block	KCNK9 inh	KCNQ1 act	KCNK3 inh	hERG rescue
CCc1nc2ccccc2c(=O)n1NC(=O)c1c(O)c2ccccc2n(CC)c1=O	n	n	n	n	37
COc1ccc(C)cc1NC(=S)NNC(=O)c1ccccc1Cl	x	x	x	n	x
CC(OC(=O)c1ccccc1NCCO)C(=O)NCC(=O)Nc1ccc(F)c(F)c1F (configuration not stated)	n	n	n	n	n
CCOC(=O)c1c(CSc2ccccc2)n(C)c2cc(Br)c(O)c(CN(C)C)c12	n	-6.7	n	n	n
COc1ccc(C2=NOC(C)(c3nnc(-c4ccc(F)cc4)o3)C2)cc1 (configuration not stated)	n	n	n	n	n
CC(C)N(C(=O)COC(=O)c1ccc(Cl)nc1)C(C)C	n	n	n	n	n
COC(=O)c1cc(NC(=O)c2cc(-c3ccc(C(F)(F)F)cc3)oc2C(F)(F)F)ccc1N1CCOCC1	8	n	n	n	n
Cc1c(C#N)c2ccccc2n1CC(=O)O	n	n	n	n	n
CCC1CCCCN1C(=S)NC(=O)c1ccc([N+](=O)[O-])cc1 (configuration not stated)	n	n	18	n	16
CN1OC[C@@H]2CN(C(=O)CCc3ccccc3)[C@H](c3cccc(-c4ccc(C#N)cc4)c3)C[C@@H]21	x	x	x	n	x
COc1cc(OC)cc(C(=O)N[C@H](C(=O)NCc2ccco2)C(C)C)c1	n	n	n	n	n
CCCCc1nnc(NC(=O)CCN2C(=O)C3CC=CCC3C2=O)s1 (configuration not stated)	x	x	x	n	x
COc1ccc(-c2csc(N(CCCN(C)C)C(=O)c3ccccc3C)n2)cc1	n	n	n	n	n
O=c1c(-c2ccccc2)c[nH]n1-c1cccc([N+](=O)[O-])c1	7	n	n	n	n
S=c1nc(C2CCCCC2)n(-c2ccccc2)[nH]1	n	n	40	n	11.4
Cn1c(=O)c(C(=O)NCCc2ccccc2)c(O)c2ccccc21	n	n	n	n	n
Cc1ccc(-c2cc(C(=O)N3CCCc4ccccc43)c3ccccc3n2)cc1	n	n	n	n	n
Cn1c(O)c(N=Nc2nc(-c3ccccc3)cs2)c2ccccc21	n	n	60	n	35
N#Cc1ccccc1S(=O)(=O)N1CCN(c2nc(-c3cccnc3)nc3ccccc23)CC1	x	x	x	n	x
O=C(NN1C(=O)CSC1=S)C(=O)NN1C(=O)CSC1=S	n	n	n	n	5.2
CCOc1ccc(CNCCN2CCCC2)cc1	7	n	n	n	n
CCOC(=O)Cc1csc(NC(=S)NC(=O)c2ccccc2Br)n1	n	n	17	n	15
COc1cc(NC(=S)N2CCN(CCO)CC2)cc(OC)c1	n	n	n	n	n
O=C(COC(=O)c1ccc(Br)cc1)NCCN1C(=O)CSC1=O	n	n	n	n	7.3
Cc1ccc(-n2c(SCC(=O)N3CC(=O)Nc4ccccc43)nc3ccccc3c2=O)cc1C	n	n	n	n	n
SMILES	KCNQ1 block	KCNK9 inh	KCNQ1 act	KCNK3 inh	hERG rescue
O=[N+]([O-])c1cc2c(c(CSc3nnc(Nc4ccccc4)s3)c1)OCOC2	n	n	n	n	n
COc1ccc(C(=O)Nc2cc(OC)ccc2OC)cc1	n	n	n	n	n
COc1ccc(S(=O)(=O)N(C)C[C@@H]2Oc3c(NS(=O)(=O)c4cn(C)cn4)cccc3C(=O)N([C@@H](C)CO)C[C@@H]2C)cc1	x	x	x	n	x
CCOC(=O)/C(C#N)=C/C=C1/C=CC=CN1C	n	n	n	n	n
CCn1c(COc2cccc3ccccc23)nnc1SCC(=O)OC1CCCCC1	10	n	n	n	n
Cc1csc(NC(=S)NC(=O)c2ccccc2)n1	n	n	n	n	4.7
Cn1c(=O)c(NC2CCCCC2)c2c3c(cccc31)C(=O)c1ccccc1-2	x	x	x	n	x
Cc1nn(C)c(C(=O)NC(=S)Nc2ccccc2Br)c1Cl	n	n	22	n	16.9
CC(C)CC1Nc2ncnc(N3CCOCC3)c2N(Cc2ccc(Br)cc2)C1=O (configuration not stated)	n	n	n	n	n
CCn1c(=O)c(C(=O)Nn2c(C)nc3ccccc3c2=O)c(O)c2ccccc21	n	n	n	n	n
O=c1[nH]c(-c2ccccc2)cs1	n	n	n	n	n
CCCCOC(=O)c1ccc(NC(=O)/C=C/c2cccs2)cc1	13	n	n	n	n
Cc1cccc(-[n+]2c(C)cc(C)c3c(=O)[nH]c(=O)[nH]c32)c1	n	n	n	n	n
CCCCCc1nnc(NC(=O)C(=O)OCC)s1	n	n	n	n	n
CCOC(=O)c1c(NS(=O)(=O)Cc2ccccc2)sc2c1CCCC2	n	n	n	n	78
S=C(NC1CCCC1)N1CCN(c2ccc(Cl)cc2)CC1	n	n	n	n	n
CCOc1ccc(-n2c(-c3ccc(OC)cc3)c[n+]3c2CCCCC3)cc1	7	n	n	n	n
Nc1c2c(nc3c1CCCC3)CCCC2 (tested in a mixture with another compound)	n	n	n	n	n
O=C(NCCCN1CCCC1=O)c1ccc(NS(=O)(=O)c2ccc(F)cc2)cc1	x	x	x	n	x
COc1ccc2cc(C(=O)NCc3ccccc3)c(=Nc3ccc(C(=O)O)cc3)oc2c1	n	n	n	n	6.8
Cc1cc(N/N=C\c2ccccc2)nc(-c2ccccc2O)n1	n	n	n	n	n
O=C(NN=Cc1ccc(N2CCOCC2)s1)c1ccc([N+](=O)[O-])cc1	x	x	x	n	x
Fc1cccc2sc(Nc3nnc(-c4ccccc4)o3)nc12	n	n	66	n	51
Cc1cc(Br)ccc1NC(=O)c1ccco1	n	n	n	n	n
CC(=O)Nc1sc2c(c1C#N)CCN(Cc1ccccc1)C2	n	n	n	n	n
SMILES	KCNQ1 block	KCNK9 inh	KCNQ1 act	KCNK3 inh	hERG rescue
CCN(C(=O)CN1CCC(C(=O)OC)CC1)c1c(N)n(Cc2ccccc2)c(=O)[nH]c1=O	x	x	x	n	x
O=[N+]([O-])c1ccccc1S(=O)(=O)N1CCCC(C(F)(F)F)C1 (configuration not stated)	n	n	n	n	n
COc1cc(C=C(c2nc3ccccc3s2)c2nc3ccccc3s2)ccc1O	6	n	n	n	n
CCOC(=O)c1sc(NC(=O)C(CC)Sc2nnc3c4ccccc4n(C(C)C)c3n2)nc1C (configuration not stated)	x	x	x	-11	x
CCN(C(=O)CSc1nnc(-c2ccc(F)cc2)n1C)C1CCS(=O)(=O)C1 (configuration not stated)	x	x	x	n	x
C1CCC(C(CC2CCCCN2)C2CCCCC2)CC1 (configuration not stated)	7	n	n	n	n
Cc1ccc(-c2ccc(/C=N/NC(=O)c3ccccc3O)o2)cc1	n	n	8	x	n
